{"source": "ChEMBL document CHEMBL1795290", "about": "“Simplification of the tetracyclic SIRT1-selective inhibitor MC2141: coumarin- and pyrimidine-based SIRT1/2 inhibitors with different selectivity profile” (Bioorg Med Chem, 2011)", "key": {"U-937 [1]": {"system": "U-937", "experiment": "Toxicity in human U937 cells at 50 uM incubated for 30 hrs", "format": "cell-based", "settings": "u-937, 30 h"}, "[2]": {"target": "T1, NAD-dependent protein deacetylase sirtuin-2 (Homo sapiens, UniProt Q8IXJ6)", "T1 sequence (Q8IXJ6 whole entry)": "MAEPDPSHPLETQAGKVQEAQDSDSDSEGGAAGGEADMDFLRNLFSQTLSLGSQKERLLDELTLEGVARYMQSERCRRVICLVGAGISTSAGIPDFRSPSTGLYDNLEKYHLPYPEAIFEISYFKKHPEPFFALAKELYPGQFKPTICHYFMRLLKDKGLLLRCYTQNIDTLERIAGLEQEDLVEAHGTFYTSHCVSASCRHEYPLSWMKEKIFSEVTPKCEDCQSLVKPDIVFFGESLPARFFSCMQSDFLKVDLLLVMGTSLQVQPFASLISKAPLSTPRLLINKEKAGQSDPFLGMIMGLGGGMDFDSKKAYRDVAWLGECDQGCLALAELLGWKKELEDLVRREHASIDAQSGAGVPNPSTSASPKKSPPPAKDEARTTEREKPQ", "experiment": "Inhibition of human recombinant SIRT2 expressed in Escherichia coli incubated at 37 degC for 2 hrs by Fluor de Lys fluorescence assay", "how_it_was_run": "(§1)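 Human recombinant enzymes expressed in E. coli: SIRT1 at 2 U, SIRT2 at 7 U. Two-stage assay with a deacetylation step at 37 °C for 2 h, using Fluor de Lys-SIRT1/2 substrate with NAD+ and compound (50 µM single point or a concentration series). IC50 obtained by curve fitting.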"}, "[3]": {"target": "T2, NAD-dependent protein deacetylase sirtuin-1 (Homo sapiens, UniProt Q96EB6)", "T2 sequence (Q96EB6 whole entry)": "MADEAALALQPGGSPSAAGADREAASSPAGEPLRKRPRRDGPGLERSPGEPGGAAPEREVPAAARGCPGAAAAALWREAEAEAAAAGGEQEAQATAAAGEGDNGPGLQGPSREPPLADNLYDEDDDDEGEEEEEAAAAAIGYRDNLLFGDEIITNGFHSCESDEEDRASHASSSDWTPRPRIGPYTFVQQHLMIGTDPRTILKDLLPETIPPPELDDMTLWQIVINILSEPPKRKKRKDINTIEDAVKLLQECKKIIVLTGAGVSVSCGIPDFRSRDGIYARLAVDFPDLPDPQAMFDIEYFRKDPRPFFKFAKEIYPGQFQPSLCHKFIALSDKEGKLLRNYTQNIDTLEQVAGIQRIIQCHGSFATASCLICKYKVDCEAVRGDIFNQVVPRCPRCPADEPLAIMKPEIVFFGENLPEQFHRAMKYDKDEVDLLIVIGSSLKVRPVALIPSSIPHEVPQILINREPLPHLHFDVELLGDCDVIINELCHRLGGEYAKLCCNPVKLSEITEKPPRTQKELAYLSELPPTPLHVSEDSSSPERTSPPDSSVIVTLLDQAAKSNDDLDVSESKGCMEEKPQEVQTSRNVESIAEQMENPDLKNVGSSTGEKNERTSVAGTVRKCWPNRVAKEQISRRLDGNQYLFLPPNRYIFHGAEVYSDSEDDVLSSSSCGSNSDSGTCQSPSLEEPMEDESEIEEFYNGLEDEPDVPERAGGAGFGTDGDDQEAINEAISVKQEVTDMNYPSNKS", "experiment": "Inhibition of human recombinant SIRT1 expressed in Escherichia coli incubated at 37 degC for 2 hrs by Fluor de Lys fluorescence assay", "how_it_was_run": "as §1"}, "[4]": {"target": "T3, NAD-dependent protein deacetylase sirtuin-2 (Homo sapiens) (UniProt Q8IXJ6)", "T3 sequence (whole entry)": "T1 sequence (Q8IXJ6 whole entry)", "experiment": "Inhibition of human recombinant SIRT2 expressed in Escherichia coli at 50 uM incubated at 37 degC for 2 hrs by Fluor de Lys fluorescence assay", "how_it_was_run": "as §1"}, "[5]": {"target": "T4, NAD-dependent protein deacetylase sirtuin-1 (Homo sapiens) (UniProt Q96EB6)", "T4 sequence (whole entry)": "T2 sequence (Q96EB6 whole entry)", "experiment": "Inhibition of human recombinant SIRT1 expressed in Escherichia coli at 50 uM incubated at 37 degC for 2 hrs by Fluor de Lys fluorescence assay", "how_it_was_run": "as §1"}, "U-937 [6]": {"system": "U-937", "experiment": "Induction of apoptosis in human U937 cells assessed as caspase 3/7 activation at 50 uM incubated for 30 hrs by FACS assay based B-Bridge method", "format": "functional", "how_it_was_run": "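U937 cells were treated at 50 µM for 30 h. Apoptosis was scored as caspase 3–7 activation using a caspase 3–7 detection kit, with FACS read-out.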"}, "U-937 [7]": {"system": "U-937", "experiment": "Induction of granulocytic differentiation in human U937 cells assessed as change in CD11c expression at 50 uM […] by FACS assay", "format": "functional"}, "U-937 [8]": {"system": "U-937", "experiment": "Cell cycle arrest in human U937 cells assessed as accumulation at G2/M phase at 50 uM incubated for 30 hrs by flow cytometry", "format": "functional, cell-based", "how_it_was_run": "(§2)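 U937 leukaemia cells were exposed to compound at 50 µM for 30 h. Then 2.5 × 10^5 cells were resuspended in hypotonic buffer (0.1% Triton X-100, 0.1% sodium citrate, 50 µg/mL propidium iodide, RNase A) and kept 30 min in the dark. DNA content was read by flow cytometry and cell-cycle phases were modelled. Run in triplicate.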"}, "U-937 [9]": {"system": "U-937", "experiment": "Cell cycle arrest in human U937 cells assessed as accumulation at G1 phase at 50 uM incubated for 30 hrs by flow cytometry", "format": "functional, cell-based", "how_it_was_run": "as §2"}, "U-937 [10]": {"system": "U-937", "experiment": "Cell cycle arrest in human U937 cells assessed as accumulation at G1/S phase at 50 uM incubated for 30 hrs by flow cytometry", "format": "functional, cell-based", "how_it_was_run": "as §2"}}, "note": "Calls of active or inactive are those of the source. No cut-off for these calls is given here."}
{"smiles": "O=c1[nH]c(=S)[nH]c(CCc2ccccc2)c1Cc1c(O)ccc2ccccc12", "values": [{"measurement": "Activity", "setting": "U-937 [1]", "result": "Non-toxic"}, {"measurement": "IC50", "setting": "[2]", "result": 50.8, "unit": "µM"}, {"measurement": "IC50", "setting": "[3]", "result": 17.5, "unit": "µM"}, {"measurement": "inhibition", "setting": "[4]", "result": 49.8, "unit": "%"}, {"measurement": "inhibition", "setting": "[5]", "result": 83, "unit": "%"}, {"measurement": "Activity", "setting": "U-937 [6]", "result": "Active"}, {"measurement": "Activity", "setting": "U-937 [7]", "result": "inactive"}]}
{"smiles": "O=c1nc2oc3ccc4ccccc4c3cc-2c(=O)n1-c1ccccc1", "values": [{"measurement": "Activity", "setting": "U-937 [8]", "result": "Active"}, {"measurement": "Activity", "setting": "U-937 [7]", "result": "inactive"}]}
{"smiles": "O=C1Oc2ccc3ccccc3c2CC1C(=O)c1ccc(Cl)cc1", "note": "(centres undefined)", "values": [{"measurement": "Activity", "setting": "U-937 [8]", "result": "Active"}, {"measurement": "Activity", "setting": "U-937 [1]", "result": "Non-toxic"}, {"measurement": "inhibition", "setting": "[4]", "result": 89.5, "unit": "%"}, {"measurement": "inhibition", "setting": "[5]", "result": 17.1, "unit": "%"}, {"measurement": "Activity", "setting": "U-937 [7]", "result": ">30", "unit": "%"}]}
{"smiles": "O=c1[nH]c(=S)[nH]c(-c2ccc3ccccc3c2)c1Cc1c(O)ccc2ccccc12", "values": [{"measurement": "Activity", "setting": "U-937 [1]", "result": "Non-toxic"}, {"measurement": "IC50", "setting": "[2]", "result": 49.9, "unit": "µM"}, {"measurement": "IC50", "setting": "[3]", "result": 12.4, "unit": "µM"}, {"measurement": "inhibition", "setting": "[4]", "result": 47.9, "unit": "%"}, {"measurement": "inhibition", "setting": "[5]", "result": 83, "unit": "%"}, {"measurement": "Activity", "setting": "U-937 [6]", "result": "Active"}, {"measurement": "Activity", "setting": "U-937 [7]", "result": "inactive"}, {"measurement": "Activity", "setting": "U-937 [9]", "result": "Active"}]}
{"smiles": "O=C1Oc2ccc3ccccc3c2CC1C(=O)c1ccccc1", "note": "(centres undefined)", "values": [{"measurement": "Activity", "setting": "U-937 [1]", "result": "Non-toxic"}, {"measurement": "Activity", "setting": "U-937 [10]", "result": "Active"}, {"measurement": "IC50", "setting": "[2]", "result": 179, "unit": "µM"}, {"measurement": "IC50", "setting": "[3]", "result": 112, "unit": "µM"}, {"measurement": "inhibition", "setting": "[4]", "result": 20.2, "unit": "%"}, {"measurement": "inhibition", "setting": "[5]", "result": 32.1, "unit": "%"}, {"measurement": "Activity", "setting": "U-937 [6]", "result": "Active"}]}
